Assay results from the array DNA melting data of Ke et al. (doi:10.1101/2024.01.08.574731).

Tests used:
[1] = folding enthalpy; higher = less favourable; fluorescence melt of hairpins on a sequencing array, two-state fit; conditions: sodium 0.088 M
Outline: (§1)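 Folding enthalpy and melting temperature come from bootstrapped two-state fits to Cy3 fluorescence of library hairpins carrying annealed Cy3 and quencher oligos on a sequenced MiSeq flow cell. Imaging was done in 50 mM Na-HEPES pH 8.0, 25 mM NaCl, stepping by 2.5 °C up to 60 °C, and signals were normalised to pre-quench Cy3 and to control constructs. Results of four replicates were combined by inverse variance, and fitted temperatures were raised by 9.35 °C to match UV melts.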

[2] = melting temperature; fluorescence melt of hairpins on a sequencing array, two-state fit, raised by 9.35 °C to match UV melts; conditions: sodium 0.088 M
Outline: as §1

GCCATTGGAAACAATGGC (((((((....)))))))
folding enthalpy [1]: -43.9 kcal/mol | Tm [2]: 67.5 °C

GTGTGTCGAAAGACTCAC (((.(((....))).)))
folding enthalpy [1]: -40.9 kcal/mol | Tm [2]: 53.2 °C

GCATCCGAAAGGACTGC ((((((....))).)))
folding enthalpy [1]: -15 kcal/mol | Tm [2]: 47.8 °C

GTTGGGGGAAACCTCGAC ((.(.((....)).).))
folding enthalpy [1]: -23.5 kcal/mol | Tm [2]: 34.7 °C

GGTGACGAAAGTCTCACC ((((((....)))..)))
folding enthalpy [1]: -15.1 kcal/mol | Tm [2]: 40.9 °C

GTTTGTGGAAACACAAGC (.(((((....))))).)
folding enthalpy [1]: -23.1 kcal/mol | Tm [2]: 45.1 °C

GAATTCCGAAAGGATTTC (((.(((....))).)))
folding enthalpy [1]: -29.7 kcal/mol | Tm [2]: 40.7 °C

GACCGAGGAAACTCAGTC (((.(((....))).)))
folding enthalpy [1]: -21 kcal/mol | Tm [2]: 34.4 °C

GGGCAAGGAAACTTGTCC ((.((((....)))).))
folding enthalpy [1]: -40.7 kcal/mol | Tm [2]: 52.3 °C

GACAGAGGAAACTCCGTC (((.(((....))).)))
folding enthalpy [1]: -18.3 kcal/mol | Tm [2]: 35 °C

GATCTTCAAGAAGATC ((((((....))))))
folding enthalpy [1]: -33.5 kcal/mol | Tm [2]: 46 °C

GTCCCGCGAAAGCGGAC (((.(((....))))))
folding enthalpy [1]: -9.81 kcal/mol | Tm [2]: 56.3 °C

GATCACGCTCGTGATC ((((((....))))))
folding enthalpy [1]: -45.5 kcal/mol | Tm [2]: 60.9 °C

GCTAACGAAAGTTAAAGC ((((((....)))..)))
folding enthalpy [1]: -18.5 kcal/mol | Tm [2]: 36.7 °C

GGCTGCACGAAAGTGGCC (((..(((....))))))
folding enthalpy [1]: -20 kcal/mol | Tm [2]: 49 °C

GTGCTTCGAAAGAATCAC (((.(((....))).)))
folding enthalpy [1]: -35.5 kcal/mol | Tm [2]: 41.6 °C

GGTCTAGGAAACTAGATC (.(((((....))))).)
folding enthalpy [1]: -29.8 kcal/mol | Tm [2]: 40.3 °C

GAGTGTACGAAAGTACTC (((..(((....))))))
folding enthalpy [1]: -11.7 kcal/mol | Tm [2]: 32.8 °C

GATCGGAAAGCCGATC ((((((....))))))
folding enthalpy [1]: -35.4 kcal/mol | Tm [2]: 51.3 °C

GACGATACGAAAGTAGTC (((..(((....))))))
folding enthalpy [1]: -17 kcal/mol | Tm [2]: 36.1 °C

GATCTGAAGCCAGATC ((((((....))))))
folding enthalpy [1]: -33.2 kcal/mol | Tm [2]: 45.5 °C

GGACCCGGAAACGAGTCC ((((.((....)).))))
folding enthalpy [1]: -32.4 kcal/mol | Tm [2]: 49.3 °C

CGGACGGAAACGTAGCCG ((((((....)))..)))
folding enthalpy [1]: -23.6 kcal/mol | Tm [2]: 33.4 °C

GTTGCGCCGAAAGGCAAC (((..(((....))))))
folding enthalpy [1]: -13.2 kcal/mol | Tm [2]: 42.4 °C

GCTACTGGAAACGGTAGC (((((.(....).)))))
folding enthalpy [1]: -37.5 kcal/mol | Tm [2]: 50.2 °C

GCCTGCGAAAGCACTGGC ((((((....)))..)))
folding enthalpy [1]: -20 kcal/mol | Tm [2]: 49.9 °C

GGTGTTGGAAACAACGTC (..((((....))))..)
folding enthalpy [1]: -26.5 kcal/mol | Tm [2]: 47.2 °C

GGCTCTACGAAAGTAGCC (((..(((....))))))
folding enthalpy [1]: -17.1 kcal/mol | Tm [2]: 40.1 °C

GCATACGAAAGTAGCTGC ((((((....)))..)))
folding enthalpy [1]: -23.6 kcal/mol | Tm [2]: 48.1 °C

GCAGTCGCGAAAGCGTGC (((..(((....))))))
folding enthalpy [1]: -14.2 kcal/mol | Tm [2]: 46.1 °C

GCCCCAGCGAAAGCTGGC (((..(((....))))))
folding enthalpy [1]: -5.59 kcal/mol | Tm [2]: 37.9 °C

GTCGGAGCGAAAGCTGAC (((..(((....))))))
folding enthalpy [1]: -22.1 kcal/mol | Tm [2]: 44.3 °C

GGTTCTACGAAAGTAACC (((..(((....))))))
folding enthalpy [1]: -19.6 kcal/mol | Tm [2]: 28.2 °C

GTCTGGGGAAACTCAGAC (((((.(....).)))))
folding enthalpy [1]: -43.7 kcal/mol | Tm [2]: 49.1 °C

GTGGTAGGAAACTACTGC (..((((....))))..)
folding enthalpy [1]: -18.2 kcal/mol | Tm [2]: 36.1 °C

GCAATGGGAAACCACTGC (((.(((....))).)))
folding enthalpy [1]: -28.6 kcal/mol | Tm [2]: 39.1 °C

GCTGTCCGAAAGGAAAGC (((.(((....))).)))
folding enthalpy [1]: -37.8 kcal/mol | Tm [2]: 53.7 °C

GCTCCAGGAAACTGAAGC (((.(((....))).)))
folding enthalpy [1]: -32.5 kcal/mol | Tm [2]: 38.6 °C

GACGAGGGAAACCTTGTC (((.(((....))).)))
folding enthalpy [1]: -31.4 kcal/mol | Tm [2]: 48.1 °C

GACAAGCCGAAAGGCGTC (((..(((....))))))
folding enthalpy [1]: -9.16 kcal/mol | Tm [2]: 42.3 °C

GCTCTATCGAAAGATAGC (((..(((....))))))
folding enthalpy [1]: -13.6 kcal/mol | Tm [2]: 30.2 °C

GCCGTTCGAAAGAAGGC (((.(((....))))))
folding enthalpy [1]: -30.4 kcal/mol | Tm [2]: 50.4 °C

GATCGACACGTCGATC ((((((....))))))
folding enthalpy [1]: -33.7 kcal/mol | Tm [2]: 59.7 °C

GGACCCGAAAGGGTGTCC ((((((....)))..)))
folding enthalpy [1]: -14 kcal/mol | Tm [2]: 47.1 °C

GGATGAGGAAACTCGTCC (((.(((....))).)))
folding enthalpy [1]: -38.4 kcal/mol | Tm [2]: 50.8 °C

GATCTCTGCGGAGATC ((((((....))))))
folding enthalpy [1]: -43.7 kcal/mol | Tm [2]: 55.9 °C

GTTGAACCGAAAGGTAAC (((..(((....))))))
folding enthalpy [1]: -12.9 kcal/mol | Tm [2]: 31.1 °C

GGCGGCGAAAGCCAAGCC ((((((....)))..)))
folding enthalpy [1]: -25.5 kcal/mol | Tm [2]: 63.9 °C

GTTGAGGGAAACTTCAAC (((((.(....).)))))
folding enthalpy [1]: -33.6 kcal/mol | Tm [2]: 40.5 °C

GAATTCGAAAGAATTC ((((((....))))))
folding enthalpy [1]: -44.9 kcal/mol | Tm [2]: 54.4 °C

GCAAACGAAAGTTGTGC ((((((....))).)))
folding enthalpy [1]: -22.6 kcal/mol | Tm [2]: 43.4 °C

GTCCGCGAAAGCGGAGAC ((((((....)))..)))
folding enthalpy [1]: -7 kcal/mol | Tm [2]: 56.8 °C

GATGATGGAAACATCACC (.(((((....))))).)
folding enthalpy [1]: -16.3 kcal/mol | Tm [2]: 37.3 °C

GTCTCGAAAGAGAC (((((....)))))
folding enthalpy [1]: -24.8 kcal/mol | Tm [2]: 60.5 °C

GTTTGAACGAAAGTTAAC (((..(((....))))))
folding enthalpy [1]: -12.3 kcal/mol | Tm [2]: 24.4 °C

GGAATAGGAAACTATTTC (.(((((....))))).)
folding enthalpy [1]: -29.1 kcal/mol | Tm [2]: 30.6 °C

CGCCCACGGAAACGTGCG (((..(((....))))))
folding enthalpy [1]: -12.3 kcal/mol | Tm [2]: 37.1 °C

GGGTATGGAAACGTACTC (.(((.(....).))).)
folding enthalpy [1]: -13.4 kcal/mol | Tm [2]: 30.7 °C

GATCTATGATTAGATC ((((((....))))))
folding enthalpy [1]: -31.9 kcal/mol | Tm [2]: 39.8 °C

GATATGCGAAAGCAATC (((.(((....))))))
folding enthalpy [1]: -10.7 kcal/mol | Tm [2]: 30 °C

GTCTTCGAAAGAATGGAC ((((((....)))..)))
folding enthalpy [1]: -14.9 kcal/mol | Tm [2]: 27.2 °C

GCAGTTGGAAACGATTGC (((.(.(....).).)))
folding enthalpy [1]: -20.5 kcal/mol | Tm [2]: 36.1 °C

TCCAGGAAACTGGA (((((....)))))
folding enthalpy [1]: -22.8 kcal/mol | Tm [2]: 46 °C

CGTGCGGAAACGCTAACG ((((((....)))..)))
folding enthalpy [1]: -20 kcal/mol | Tm [2]: 43.5 °C

GCTAGCTCGAAAGAGAGC (((..(((....))))))
folding enthalpy [1]: -12.2 kcal/mol | Tm [2]: 30.4 °C

GGAGACGAAAGTCTTTCC ((((((....)))..)))
folding enthalpy [1]: -10.9 kcal/mol | Tm [2]: 32.6 °C

GCAGTAGAAATACTGC ((((((....))))))
folding enthalpy [1]: -34.6 kcal/mol | Tm [2]: 54.8 °C

GCTAGAGGAAACTCTAAC (.(((((....))))).)
folding enthalpy [1]: -9.45 kcal/mol | Tm [2]: 24.8 °C
